Test results from the array DNA melting data of Ke et al. (doi:10.1101/2024.01.08.574731).

Key:
[1] = folding enthalpy; higher = less favourable; fluorescence melt of hairpins on a sequencing array, two-state fit; conditions: sodium 0.088 M
Summary of the method: (§1)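 Cy3 fluorescence of library hairpins on a sequenced MiSeq flow cell, with annealed Cy3 and quencher oligos, was imaged in 50 mM Na-HEPES pH 8.0, 25 mM NaCl in 2.5 °C steps up to 60 °C. Signals were normalised to pre-quench Cy3 and to control variants. Melting temperature and folding enthalpy came from bootstrapped two-state fits, inverse-variance combined over four replicates. Fitted temperatures were raised by 9.35 °C to match UV melts.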

[2] = melting temperature; fluorescence melt of hairpins on a sequencing array, two-state fit, raised by 9.35 °C to match UV melts; conditions: sodium 0.088 M
Summary of the method: as §1

Row | Sequence | folding enthalpy [1] [kcal/mol] | Tm [2] [°C]
1 | GTAAAAGCGAAAGCTTAC (((..(((....)))))) | -11.6 | 35.9
2 | GTAAACCGAAAGGTTAC (((.(((....)))))) | -15.7 | 43.2
3 | GTAAACGAAAGTTACTAC ((((((....)))..))) | -17.6 | 34.8
4 | GTAAACGAAAGTTTTAC ((((((....))).))) | -18.5 | 36.5
5 | GTAAACTCGAAAGAGTAC (((..(((....)))))) | -11.9 | 31
6 | GTAAAGCCGAAAGGCTAC (((..(((....)))))) | -8.48 | 35.5
7 | GTAAAGCGAAAGCTATAC (((.(((....))).))) | -15.6 | 41.3
8 | GTAAATACGAAAGTATAC (((..(((....)))))) | -9.48 | 25
9 | GTAAATCCGAAAGGATAC (((..(((....)))))) | -11 | 33.8
10 | GTAACACGAAAGTGATAC (((.(((....))).))) | -25.5 | 46.8
11 | GTAACCCCGAAAGGGTAC (((..(((....)))))) | -13.6 | 35
12 | GTAACCCGAAAGGGCTAC (((.(((....))).))) | -20 | 45.6
13 | GTAACCCGAAAGGGTAC (((.(((....)))))) | -12.5 | 50.1
14 | GTAACCGAAAGGTCTTAC ((((((....)))..))) | -11.6 | 30.6
15 | GTAACCGAAAGGTTAC ((((((....)))))) | -29 | 67.1
16 | GTAACCGCGAAAGCGTAC (((..(((....)))))) | -8.01 | 28.4
17 | GTAACCGGAAACAGTTAC (((((.(....).))))) | -21.2 | 32.9
18 | GTAACCGGAAACGGCTAC (((.(((....))).))) | -25.9 | 42.9
19 | GTAACCGGAAACGGTCAC ((.((((....)))).)) | -17.2 | 39.7
20 | GTAACCGGAAACGGTTAC (((((((....))))))) | -38.8 | 65.8
21 | GTAACGCGAAAGCGGTAC (((.(((....))).))) | -27.1 | 65.3
22 | GTAACGGGAAACCGTCAC ((.((((....)))).)) | -16.4 | 35.7
23 | GTAACGGGAAACCGTTAC (((((((....))))))) | -49.6 | 60.5

Row | Sequence | folding enthalpy [1] [kcal/mol] | Tm [2] [°C]
24 | GTAACTCGAAAGAGTAC (((.(((....)))))) | -15 | 42.4
25 | GTAACTGAAAAGTTAC ((((((....)))))) | -31.4 | 50.9
26 | GTAAGACGAAAGTCGTAC (((.(((....))).))) | -17.8 | 50.4
27 | GTAAGACGAAAGTCTAC (((.(((....)))))) | -14.6 | 41.7
28 | GTAAGAGGAAACTCTTGC (.(((((....))))).) | -25 | 38.7
29 | GTAAGCGAAAGCTTGTAC ((((((....)))..))) | -11.7 | 32.3
30 | GTAAGCGGAAACACTTAC (((((.(....).))))) | -29.8 | 35.6
31 | GTAAGCGGAAACGTTTGC (.((.((....)).)).) | -14.9 | 31.9
32 | GTAAGGCCGAAAGGCTAC (((..(((....)))))) | -9.55 | 33.8
33 | GTAAGGCGAAAGCCGTAC (((.(((....))).))) | -14.2 | 53
34 | GTAAGGGAAACCTTAC ((((((....)))))) | -26.2 | 48
35 | GTAAGGGGAAACCCCTAC (((.(((....))).))) | -16.9 | 39
36 | GTAAGGGGAAACCCTTGC (.(((((....))))).) | -23.3 | 46.2
37 | GTAAGTCCGAAAGGATAC (((..(((....)))))) | -10.1 | 25.9
38 | GTAAGTCGAAAGACCTAC (((.(((....))).))) | -17 | 35.7
39 | GTAAGTGGAAACACTTAC (((((((....))))))) | -45.2 | 55.4
40 | GTAATAACGAAAGTTTAC (((..(((....)))))) | -10.5 | 26.8
41 | GTAATACCGAAAGGTTAC (((..(((....)))))) | -14.6 | 31.5
42 | GTAATCCGAAAGGAATAC (((.(((....))).))) | -26.2 | 40.6
43 | GTAATCGAAAGATTATAC ((((((....)))..))) | -15.6 | 33.4
44 | GTAATCGGAAACGACTAC (((.(((....))).))) | -19.5 | 34.3
45 | GTAATGCGAAAGCAATAC (((.(((....))).))) | -20 | 44.6
46 | GTAATGCGAAAGCACTAC (((.(((....))).))) | -19.9 | 39.4

Row | Sequence | folding enthalpy [1] [kcal/mol] | Tm [2] [°C]
47 | GTAATGGGAAACCATTGC (.(((((....))))).) | -26.4 | 43.3
48 | GTAATGGGAAACCGTTAC ((((.((....)).)))) | -34.3 | 44.1
49 | GTAATGTCGAAAGACTAC (((..(((....)))))) | -11.7 | 28.8
50 | GTAATTGGAAACAATTAC (((((((....))))))) | -45.9 | 50.4
51 | GTAATTGGAAACGATTAC (((((.(....).))))) | -32.4 | 38.1
52 | GTACAACGAAAGTTTAC (((.(((....)))))) | -11.5 | 27.8
53 | GTACAAGCGAAAGCTTAC (((..(((....)))))) | -11.2 | 28.4
54 | GTACAAGGAAACTCGTAC ((((.((....)).)))) | -22 | 29.1
55 | GTACACGAAAGTGATTAC ((((((....)))..))) | -14.6 | 27.4
56 | GTACACGAAAGTGCTAC ((((((....))).))) | -15.9 | 39.9
57 | GTACACGAAAGTGGATAC ((((((....)))..))) | -11.8 | 34.5
58 | GTACACGAAAGTGTCTAC ((((((....)))..))) | -10.6 | 35.8
59 | GTACACGAAAGTGTTAC ((((((....))).))) | -12.9 | 42.5
60 | GTACACGAAAGTGTTTAC ((((((....)))..))) | -9.29 | 29
61 | GTACATGAAAATGTAC ((((((....)))))) | -33.9 | 51.2
62 | GTACCACGAAAGTGTTAC (((.(((....))).))) | -24.1 | 39.2
63 | GTACCAGGAAACCAGTAC ((((..(....)..)))) | -11.4 | 24.9
64 | GTACCCGAAAGGGATTAC ((((((....)))..))) | -9.27 | 25.7
65 | GTACCCGAAAGGGGCTAC ((((((....)))..))) | -14.3 | 41.4
66 | GTACCCGAAAGGGGGTAC ((((((....)))..))) | -18.1 | 49.6
67 | GTACCCGAAAGGGTATAC ((((((....)))..))) | -10.4 | 49.4
68 | GTACCCGCGAAAGCGTAC (((..(((....)))))) | -8.05 | 25.7
69 | GTACCGGAAACGGTAC ((((((....)))))) | -36.6 | 64.7

Row | Sequence | folding enthalpy [1] [kcal/mol] | Tm [2] [°C]
70 | GTACCGGGAAACCGACAC ((..(((....)))..)) | -8.42 | 22.9
71 | GTACCGGGAAACCGGTAC (((((((....))))))) | -29.2 | 68.3
72 | GTACCTGGAAACAGGTAC (((((((....))))))) | -41.8 | 61.9
73 | GTACCTGGAAACGGGTAC (((((.(....).))))) | -41.8 | 50.4
74 | GTACGACGAAAGTCATAC (((.(((....))).))) | -19 | 39.4
75 | GTACGAGAAATCGTAC ((((((....)))))) | -38.2 | 54.3
76 | GTACGAGGAAACCCGTAC (((((.(....).))))) | -30.8 | 46.5
77 | GTACGCCCGAAAGGGTAC (((..(((....)))))) | -11.4 | 33.2
78 | GTACGCCGAAAGGCATAC (((.(((....))).))) | -16.4 | 44.7
79 | GTACGCGAAAGCGCTAC ((((((....))).))) | -13.2 | 42.2
80 | GTACGCGAAAGCGGTTAC ((((((....)))..))) | -8.32 | 32.7
81 | GTACGGGCGAAAGCCTAC (((..(((....)))))) | -8.32 | 30
82 | GTACGTCGAAAGACTAC (((.(((....)))))) | -21.9 | 41
83 | GTACGTGGAAACACACAC ((..(((....)))..)) | -10.8 | 27.4
84 | GTACGTGGAAACACATAC (((.(((....))).))) | -22.1 | 32.7
85 | GTACGTGGAAACGCGTAC (((((.(....).))))) | -32.2 | 52.7
86 | GTACTAGGAAACTAGTGC (.(((((....))))).) | -26.9 | 42.8
87 | GTACTAGGAAACTGGTAC ((((.((....)).)))) | -31.4 | 42.2
88 | GTACTCACGAAAGTGTAC (((..(((....)))))) | -11 | 31.9
89 | GTACTCGAAAGAGGATAC ((((((....)))..))) | -13.2 | 28.5
90 | GTACTCGAAAGAGGTTAC ((((((....)))..))) | -8.46 | 26.6
91 | GTACTCGAAAGAGTTTAC ((((((....)))..))) | -9.32 | 30
